# Published values from different studies.
# Lines come from different studies, so protocols differ.
# Organism: Mycobacterium tuberculosis
# Read-out: microbial growth
Structure (SMILES),test,test system,conditions,MIC
c1ccc(CCOc2cc(-c3ccccn3)nc3ncnn23)cc1,,H37RV,,> 100 µM
O=c1[nH]c2nc(-c3ccncc3)sc2c(=O)n1O,,,,> 100 µM
CO[C@H]1/C=C/O[C@@]2(C)Oc3c(C)c(O)c4c(O)c(c(/C=N/N5CCN(C)CC5)c(O)c4c3C2=O)NC(=O)/C(C)=C\C=C\[C@H](C)[C@H](O)[C@@H](C)[C@@H](O)[C@@H](C)[C@H](OC(C)=O)[C@@H]1C,resazurin,H37RV,,0.152 µM
FC(F)(F)c1ccc(CCNc2cc(-c3ccccn3)nc3nnc(C4CC4)n23)cc1,,H37RV,,42 µM
CCCc1nc2[nH]c(=O)n(O)c(=O)c2s1,,,,47.4 µM
CCc1cc(=O)c2c(O)c3ccoc3c(OC)c2o1,resazurin,H37RV,21 days,512 µg/mL
NNC(=O)c1ccncc1,,H37RV,,0.125 µg/mL
O=[N+]([O-])c1cn2c(n1)OC[C@@H](OCc1ccc(OC(F)(F)F)cc1)C2,,H37RV,,0.31 µM
CO[C@H]1/C=C/O[C@@]2(C)Oc3c(C)c(O)c4c(O)c(c(/C=N/N5CCN(C)CC5)c(O)c4c3C2=O)NC(=O)/C(C)=C\C=C\[C@H](C)[C@H](O)[C@@H](C)[C@@H](O)[C@@H](C)[C@H](OC(C)=O)[C@@H]1C,resazurin,H37RV,21 days,0.5 µg/mL
CCc1nc2[nH]c(=O)n(O)c(=O)c2s1,,,,46.4 µM
CCc1cc(=O)c2c(OCC(O)CN3CCOCC3)c3ccoc3c(OC)c2o1 (centres unmarked),resazurin,,21 days,64 µg/mL
O=c1[nH]c2ncsc2c(=O)n1O,,,,27.4 µM
FC(F)Oc1ccc(CCNc2cc(-c3ccccn3)nc3nncn23)cc1,,H37RV,,1.1 µM
Nc1nc2[nH]c(=O)n(O)c(=O)c2s1,,,,> 100 µM
CO[C@H]1/C=C/O[C@@]2(C)Oc3c(C)c(O)c4c(O)c(c(/C=N/N5CCN(C)CC5)c(O)c4c3C2=O)NC(=O)/C(C)=C\C=C\[C@H](C)[C@H](O)[C@@H](C)[C@@H](O)[C@@H](C)[C@H](OC(C)=O)[C@@H]1C,resazurin,H37RV,7 days,0.1 µg/mL
CCc1cc(=O)c2c(OCC(O)CNC(C)(C)C)c3ccoc3c(OC)c2o1 (centres unmarked),resazurin,H37RV,21 days,128 µg/mL
CCOC(=O)c1c(-c2ccc(OC)cc2)oc2ccc(OCc3cn(Cc4ccccc4)nn3)c(CN3CCCCC3)c12,,CDC1551,,2.4 µM
[H]/N=C(/N)N[C@H]1[C@H](O)[C@@H](O)[C@H](O[C@@H]2O[C@@H](C)[C@](O)(C=O)[C@H]2O[C@@H]2O[C@@H](CO)[C@H](O)[C@@H](O)[C@@H]2NC)[C@@H](N/C(N)=N\[H])[C@@H]1O,resazurin,H37RV,21 days,0.25 µg/mL
COc1cc(C=NNC(N)=S)ccc1OC(=O)CN1C(=O)CSC1=O,resazurin,H37RV,,5.23 µM
CC[C@@H](CO)NCCN[C@@H](CC)CO,resazurin,H37RV,7 days,1.56 µg/mL
NNC(=O)c1ccncc1,resazurin,H37RV,5 days,0.03 µg/mL
FC(F)(F)Oc1ccc(CCNc2cc(-c3cccs3)nc3nncn23)cc1,,H37RV,,0.33 µM
CO[C@H]1/C=C/O[C@@]2(C)Oc3c(C)c(O)c4c(O)c(c(/C=N/N5CCN(C)CC5)c(O)c4c3C2=O)NC(=O)/C(C)=C\C=C\[C@H](C)[C@H](O)[C@@H](C)[C@@H](O)[C@@H](C)[C@H](OC(C)=O)[C@@H]1C,,H37RV,,0.06 µg/mL
COc1ccc(-c2oc3ccc(O)c(CN4CCCCC4)c3c2C(=O)NCc2cn(Cc3ccccc3)nn2)cc1,,CDC1551,,2 µM
[H]/N=C(/N)N[C@H]1[C@H](O)[C@@H](O)[C@H](O[C@@H]2O[C@@H](C)[C@](O)(C=O)[C@H]2O[C@@H]2O[C@@H](CO)[C@H](O)[C@@H](O)[C@@H]2NC)[C@@H](N/C(N)=N\[H])[C@@H]1O,resazurin,H37RV,5 days,1 µg/mL
CCc1cc(=O)c2c(OCC(O)CN(CC)CC)c3ccoc3c(OC)c2o1 (centres unmarked),resazurin,,21 days,64 µg/mL
[H]/N=C(/N)N[C@H]1[C@H](O)[C@@H](O)[C@H](O[C@@H]2O[C@@H](C)[C@](O)(C=O)[C@H]2O[C@@H]2O[C@@H](CO)[C@H](O)[C@@H](O)[C@@H]2NC)[C@@H](N/C(N)=N\[H])[C@@H]1O,resazurin,H37RV,,0.43 µM
CO[C@H]1/C=C/O[C@@]2(C)Oc3c(C)c(O)c4c(O)c(c(/C=N/N5CCN(C)CC5)c(O)c4c3C2=O)NC(=O)/C(C)=C\C=C\[C@H](C)[C@H](O)[C@@H](C)[C@@H](O)[C@@H](C)[C@H](OC(C)=O)[C@@H]1C,,H37RA,,0.01 µM
Fc1cccc(CCOc2cc(-c3ccccn3)nc3ncnn23)c1,,H37RV,,> 100 µM
NC(=S)NN=Cc1ccc(OC(=O)CN2C(=O)CSC2=O)cc1,resazurin,H37RV,,2.84 µM
COc1ccc(-c2oc3ccc(O)c(CN4CCCCC4)c3c2C(=O)NCc2cn(C[C@H]3O[C@H](O[C@H]4O[C@H](CO)[C@@H](O)[C@H](O)[C@H]4O)[C@H](O)[C@@H](O)[C@@H]3O)nn2)cc1,,CDC1551,,0.7 µM
CCc1cc(=O)c2c(OCC3CO3)c3ccoc3c(OC)c2o1 (centres unmarked),resazurin,,21 days,64 µg/mL
CCc1ccc(CCNc2cc(-c3ccccn3)nc3nncn23)cc1,,H37RV,,0.12 µM
CCc1cc(=O)c2c(OCC(O)CNC(C)C)c3ccoc3c(OC)c2o1 (centres unmarked),resazurin,H37RV,21 days,64 µg/mL
CCCCCc1ccc(Nc2cc(-c3ccccn3)nc3nncn23)cc1,,H37RV,,> 100 µM
COc1c(N2C[C@@H]3CCCN[C@@H]3C2)c(F)cc2c(=O)c(C(=O)O)cn(C3CC3)c12,,H37RV,,0.13 µM
CCc1ccc(CCNc2cc(-c3ccccn3)nc3cc(Br)nn23)cc1,,H37RV,,21 µM
COC(=O)C=C1SC(=NN=Cc2ccc(OC(=O)CN3C(=O)CSC3=O)cc2)NC1=O,resazurin,H37RV,,34.6 µM
